Source: ChEMBL document CHEMBL5724801, “EUbOPEN Chemogenomics Library - Multiplex” (2024)
“And” between values parts separate entries of the source, which are not always exact repeats. Equal values may be shown once.

System: HEK-293T
Experiment: Multiplex assay against HEK293T
Assay type: toxicity, cell-based
Details: human, 12 h, 1 µM, compound concentration 1 uM
In short: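 Live cells were stained at seeding with Hoechst33342, BioTracker Green Microtubule Cytoskeleton Dye, MitoTracker Red and Annexin V Alexa Fluor 680. Following compound addition, they were imaged on a CQ1 microscope at 37°C and 5% CO2 and gated by CellPathfinder machine learning into Hoechst high-intensity objects or normal cells, with normal cells split into healthy, pyknosed or fragmented nuclei and pyknosed cells into mitotic or apoptotic. Tubulin, mitochondrial-mass and membrane-permeability phenotypes are per cents of healthy-nucleus cells.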

SMILES	Population Apoptotic (%)	Population Fragmented Nuclei (%)	Population Hoechst High Intensity Objects (%)	Population Membrane Permeable-Phenotype (%)	Population Mitochondria Different-Phenotype (%)	Population Mitotic Cells (%)	Population Normal (%)	Population Pyknosed Nuclei (%)	Population Tubulin-Different-Phenotype (%)	Total Cell Count
Cl.Cl.N#Cc1ccc(O[C@@H]2c3ccccc3C[C@H]2N2CCC[C@@H](N)C2)c(Cl)c1	8.75% and 10.31%	2.35% and 6.14%	0%	1.16% and 0%	36.63% and 30%	91.25% and 89.69%	100%	47.06% and 85.09%	26.16% and 50%	340 and 114
CN(C)CCCc1cc(C(=O)Nc2ccc(-c3ccncc3)cc2)ccc1O.Cl.Cl	27% and 37%	5%	9% and 8%	0%	48% and 58%	72% and 62%	90% and 91%	14% and 11%	37% and 14%	358 and 367
Cn1cnc(-c2cnc(O[C@H]3CCN(C(=O)Cc4ccc(OC(F)(F)F)cc4)C[C@H]3F)c(C(N)=O)c2)c1			0.47% and 4.71%			91.23% and 91.04%	99.53% and 95.29%	40.24% and 73.63%		191
CC[C@H](Nc1ncnc2[nH]cnc12)c1nc2cccc(F)c2c(=O)n1-c1ccccc1 [IDELALISIB]	9.6% and 7.3%	0.69% and 2.22%	0%	1.19% and 0%	34.13% and 17.95%	90.4% and 92.7%	100%	40.97% and 76.11%		432 and 180

Same assay, conditions: human, 12 h, 1 µM, compound concentration 1 uM

SMILES	Population Healthy Nuclei (%)
CN(C)CCCc1cc(C(=O)Nc2ccc(-c3ccncc3)cc2)ccc1O.Cl.Cl	79% and 82%
CC[C@H](Nc1ncnc2[nH]cnc12)c1nc2cccc(F)c2c(=O)n1-c1ccccc1 [IDELALISIB]	58.33% and 21.67%

Same assay, conditions: human, 12 h, 10 µM, compound concentration 10 uM

SMILES	Population Apoptotic (%)	Population Fragmented Nuclei (%)	Population Healthy Nuclei (%)	Population Hoechst High Intensity Objects (%)	Population Membrane Permeable-Phenotype (%)	Population Mitochondria Different-Phenotype (%)	Population Mitotic Cells (%)	Population Normal (%)	Population Pyknosed Nuclei (%)	Population Tubulin-Different-Phenotype (%)
Cl.Cl.N#Cc1ccc(O[C@@H]2c3ccccc3C[C@H]2N2CCC[C@@H](N)C2)c(Cl)c1	22.15% and 32.8%	4.33% and 4.76%	27.27% and 10.2%	0.86% and 0%	0% and 13.33%	28.57% and 33.33%	77.85% and 67.2%	99.14% and 100%	68.4% and 85.03%	71.43% and 93.33%
CCC(=O)N1CCN(c2ccc(-n3c(=O)ccc4cnc5ccc(-c6cnc7ccccc7c6)cc5c43)cc2C(F)(F)F)CC1 [TORIN1]	71% and 51%		76%	7%	0%	78% and 87%	48%	88% and 92%		37%
CN(C)CCCc1cc(C(=O)Nc2ccc(-c3ccncc3)cc2)ccc1O.Cl.Cl	31% and 60%	10% and 11%	81% and 77%	6% and 9%	0% and 2%	49% and 63%	68% and 39%	93% and 90%	7% and 11%	33%
Cn1cnc(-c2cnc(O[C@H]3CCN(C(=O)Cc4ccc(OC(F)(F)F)cc4)C[C@H]3F)c(C(N)=O)c2)c1				0.68% and 0.69%			87.04% and 85.37%	99.32% and 99.31%	55.29% and 86.01%	
CC[C@H](Nc1ncnc2[nH]cnc12)c1nc2cccc(F)c2c(=O)n1-c1ccccc1 [IDELALISIB]	16.78% and 14.29%	0.89% and 4.58%		0%	0% and 7.69%	29.11% and 15.38%	83.22% and 85.71%	100%	63.84% and 86.93%	34.18% and 38.46%

Same assay, conditions: human, 12 h, 10 µM, compound concentration 10 uM

SMILES	Total Cell Count
Cl.Cl.N#Cc1ccc(O[C@@H]2c3ccccc3C[C@H]2N2CCC[C@@H](N)C2)c(Cl)c1	233 and 147
CCC(=O)N1CCN(c2ccc(-n3c(=O)ccc4cnc5ccc(-c6cnc7ccccc7c6)cc5c43)cc2C(F)(F)F)CC1 [TORIN1]	373 and 266
CN(C)CCCc1cc(C(=O)Nc2ccc(-c3ccncc3)cc2)ccc1O.Cl.Cl	460 and 391
Cn1cnc(-c2cnc(O[C@H]3CCN(C(=O)Cc4ccc(OC(F)(F)F)cc4)C[C@H]3F)c(C(N)=O)c2)c1	144
CC[C@H](Nc1ncnc2[nH]cnc12)c1nc2cccc(F)c2c(=O)n1-c1ccccc1 [IDELALISIB]	224 and 153

Same assay, conditions: human, 24 h, 1 µM, compound concentration 1 uM

SMILES	Population Apoptotic (%)	Population Fragmented Nuclei (%)	Population Hoechst High Intensity Objects (%)	Population Membrane Permeable-Phenotype (%)	Population Mitochondria Different-Phenotype (%)	Population Mitotic Cells (%)	Population Normal (%)	Population Pyknosed Nuclei (%)	Population Tubulin-Different-Phenotype (%)	Population Healthy Nuclei (%)
Cl.Cl.N#Cc1ccc(O[C@@H]2c3ccccc3C[C@H]2N2CCC[C@@H](N)C2)c(Cl)c1	26.62% and 47.67%	1.19% and 8.11%	0.2% and 0%	2.03% and 0%	30.14% and 50%	73.38% and 52.33%	99.8% and 100%	30.5% and 77.48%	42.9% and 56.25%	
CN(C)CCCc1cc(C(=O)Nc2ccc(-c3ccncc3)cc2)ccc1O.Cl.Cl	25%	11% and 9%	5%	1% and 0%	26% and 32%	74% and 75%	94%	10% and 6%	21% and 9%	78% and 83%
Cn1cnc(-c2cnc(O[C@H]3CCN(C(=O)Cc4ccc(OC(F)(F)F)cc4)C[C@H]3F)c(C(N)=O)c2)c1			0.45% and 3.61%			88.44% and 91.13%	99.55% and 96.39%	22.27% and 66.31%		76.21% and 29.41%
CC[C@H](Nc1ncnc2[nH]cnc12)c1nc2cccc(F)c2c(=O)n1-c1ccccc1 [IDELALISIB]	20.57% and 16.42%	1.62% and 1.42%	0%	1.07% and 0%	15.42% and 12.16%	79.43% and 83.58%	100%	22.82% and 63.51%	9.85% and 5.41%	75.57% and 35.07%

Same assay, conditions: human, 24 h, 1 µM, compound concentration 1 uM

SMILES	Total Cell Count
CN(C)CCCc1cc(C(=O)Nc2ccc(-c3ccncc3)cc2)ccc1O.Cl.Cl	542 and 486
CC[C@H](Nc1ncnc2[nH]cnc12)c1nc2cccc(F)c2c(=O)n1-c1ccccc1 [IDELALISIB]	618 and 211

Same assay, conditions: human, 24 h, 10 µM, compound concentration 10 uM

SMILES	Population Apoptotic (%)	Population Fragmented Nuclei (%)	Population Hoechst High Intensity Objects (%)	Population Membrane Permeable-Phenotype (%)	Population Mitochondria Different-Phenotype (%)	Population Mitotic Cells (%)	Population Normal (%)	Population Pyknosed Nuclei (%)	Population Tubulin-Different-Phenotype (%)	Total Cell Count
Cl.Cl.N#Cc1ccc(O[C@@H]2c3ccccc3C[C@H]2N2CCC[C@@H](N)C2)c(Cl)c1	63.58% and 76.03%	3.91% and 5.04%	1.16% and 0%	1.05% and 9.09%	72.63% and 63.64%	36.42% and 23.97%	98.84% and 100%	58.98% and 87.05%	93.68% and 90.91%	259 and 139
CCC(=O)N1CCN(c2ccc(-n3c(=O)ccc4cnc5ccc(-c6cnc7ccccc7c6)cc5c43)cc2C(F)(F)F)CC1 [TORIN1]	44%			0%	75% and 82%	46% and 55%	86% and 77%		43% and 33%	337 and 225
CN(C)CCCc1cc(C(=O)Nc2ccc(-c3ccncc3)cc2)ccc1O.Cl.Cl	32% and 47%	12% and 15%	5% and 15%	0%	38% and 48%	67% and 52%	94% and 84%	9%	23% and 19%	588 and 505
Cn1cnc(-c2cnc(O[C@H]3CCN(C(=O)Cc4ccc(OC(F)(F)F)cc4)C[C@H]3F)c(C(N)=O)c2)c1			0.8% and 0%			68.57% and 83.33%	99.2% and 100%	37.84% and 76.43%		373 and 157
CC[C@H](Nc1ncnc2[nH]cnc12)c1nc2cccc(F)c2c(=O)n1-c1ccccc1 [IDELALISIB]	22.55% and 30.43%	2.07% and 3.7%	0.34% and 0%	2.75% and 2.44%	40.11% and 19.51%	77.45% and 69.57%	99.66% and 100%	35.17% and 70.99%	61.54% and 26.83%	291 and 162

Same assay, conditions: human, 24 h, 10 µM, compound concentration 10 uM

SMILES	Population Healthy Nuclei (%)
CCC(=O)N1CCN(c2ccc(-n3c(=O)ccc4cnc5ccc(-c6cnc7ccccc7c6)cc5c43)cc2C(F)(F)F)CC1 [TORIN1]	75%
CN(C)CCCc1cc(C(=O)Nc2ccc(-c3ccncc3)cc2)ccc1O.Cl.Cl	77% and 74%
CC[C@H](Nc1ncnc2[nH]cnc12)c1nc2cccc(F)c2c(=O)n1-c1ccccc1 [IDELALISIB]	62.76% and 25.31%

Same assay, conditions: human, 48 h, 1 µM, compound concentration 1 uM

SMILES	Population Fragmented Nuclei (%)	Population Healthy Nuclei (%)	Population Hoechst High Intensity Objects (%)	Population Membrane Permeable-Phenotype (%)	Population Mitochondria Different-Phenotype (%)	Population Mitotic Cells (%)	Population Normal (%)	Population Apoptotic (%)	Population Pyknosed Nuclei (%)	Population Tubulin-Different-Phenotype (%)
Cl.Cl.N#Cc1ccc(O[C@@H]2c3ccccc3C[C@H]2N2CCC[C@@H](N)C2)c(Cl)c1	2.55% and 7.63%	83.85% and 39.83%	0.11% and 0%	7.35% and 0%	44.61% and 70.21%	90.62% and 66.13%	99.89% and 100%			
CN(C)CCCc1cc(C(=O)Nc2ccc(-c3ccncc3)cc2)ccc1O.Cl.Cl	11% and 16%	81% and 75%	2% and 5%	2% and 1%	19% and 24%	76% and 78%	97% and 94%	23% and 21%	6% and 8%	14% and 13%
Cn1cnc(-c2cnc(O[C@H]3CCN(C(=O)Cc4ccc(OC(F)(F)F)cc4)C[C@H]3F)c(C(N)=O)c2)c1		86.49% and 68.91%	0% and 0.42%			89.54% and 83.58%	100% and 99.58%		10.34% and 28.15%	
CC[C@H](Nc1ncnc2[nH]cnc12)c1nc2cccc(F)c2c(=O)n1-c1ccccc1 [IDELALISIB]	2.71% and 1.53%	87.1% and 67.82%	0% and 0.38%	5.58% and 2.26%	15.63% and 14.69%	94.53% and 87.5%	100% and 99.62%	5.47% and 12.5%		

Same assay, conditions: human, 48 h, 1 µM, compound concentration 1 uM

SMILES	Total Cell Count
CN(C)CCCc1cc(C(=O)Nc2ccc(-c3ccncc3)cc2)ccc1O.Cl.Cl	814 and 596

Same assay, conditions: human, 48 h, 10 µM, compound concentration 10 uM

SMILES	Population Apoptotic (%)	Population Fragmented Nuclei (%)	Population Healthy Nuclei (%)	Population Hoechst High Intensity Objects (%)	Population Membrane Permeable-Phenotype (%)	Population Mitochondria Different-Phenotype (%)	Population Mitotic Cells (%)	Population Normal (%)	Population Pyknosed Nuclei (%)	Population Tubulin-Different-Phenotype (%)
Cl.Cl.N#Cc1ccc(O[C@@H]2c3ccccc3C[C@H]2N2CCC[C@@H](N)C2)c(Cl)c1	63.04% and 79.59%	2.57% and 5.97%	58% and 20.9%	1.69% and 0.74%	1.48% and 7.14%	95.07% and 92.86%	36.96% and 20.41%	98.31% and 99.26%	39.43% and 73.13%	30.05% and 89.29%
CCC(=O)N1CCN(c2ccc(-n3c(=O)ccc4cnc5ccc(-c6cnc7ccccc7c6)cc5c43)cc2C(F)(F)F)CC1 [TORIN1]	56% and 68%		70% and 56%		0%	77% and 80%	43%	73% and 38%		47% and 37%
CN(C)CCCc1cc(C(=O)Nc2ccc(-c3ccncc3)cc2)ccc1O.Cl.Cl	29% and 58%	17% and 15%	75% and 76%	5% and 11%	1% and 0%	21% and 35%	70% and 41%	94% and 88%	6% and 7%	13% and 20%
Cn1cnc(-c2cnc(O[C@H]3CCN(C(=O)Cc4ccc(OC(F)(F)F)cc4)C[C@H]3F)c(C(N)=O)c2)c1			80.81% and 60.93%	0% and 2.27%			82.61% and 79.27%	100% and 97.73%	16.11% and 38.14%	
CC[C@H](Nc1ncnc2[nH]cnc12)c1nc2cccc(F)c2c(=O)n1-c1ccccc1 [IDELALISIB]	17.44% and 25.24%	2.23% and 1.97%	80.32% and 47.29%	0.2% and 0%	6.31% and 1.04%	64.39% and 55.21%	82.56% and 74.76%	99.8% and 100%	17.44% and 50.74%	

Same assay, conditions: human, 48 h, 10 µM, compound concentration 10 uM

SMILES	Total Cell Count
Cl.Cl.N#Cc1ccc(O[C@@H]2c3ccccc3C[C@H]2N2CCC[C@@H](N)C2)c(Cl)c1	356 and 135
CCC(=O)N1CCN(c2ccc(-n3c(=O)ccc4cnc5ccc(-c6cnc7ccccc7c6)cc5c43)cc2C(F)(F)F)CC1 [TORIN1]	292 and 235
CN(C)CCCc1cc(C(=O)Nc2ccc(-c3ccncc3)cc2)ccc1O.Cl.Cl	883 and 641
CC[C@H](Nc1ncnc2[nH]cnc12)c1nc2cccc(F)c2c(=O)n1-c1ccccc1 [IDELALISIB]	494 and 203
